# This is a sample that favours compounds with a hit; in the whole collection about 5.4% have one here.
# SKKanGAS inh: SKKanGAS growth inhibition; S. pyogenes SKKanGAS, kanamycin growth, BacTiter-Glo, 6 h; inhibition, % at 7.5 µM; hit rate 1.3% among 300,000;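 active = mean replicate score, as percent of positive control median, at least 50; inconclusive = mean below 50 but one replicate at or above 50; inactive = mean and every replicate below 50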;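 note: strain carries kanamycin resistance gene driven by streptokinase promoter and grows in 40 µg/ml kanamycin; loss of luminescence reflects streptokinase promoter inhibition or plain growth inhibition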
# Mdm2-MdmX inh: inhibitors of human Mdm2/MdmX interaction | O15151+Q00987 | SaOS-2 split-luciferase Mdm2/MdmX complementation, luminescence | inhibition, % at 8 µM | hit rate 3% among 330,000;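 active = inhibition of at least 50% at 8 µM in the primary screen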
# Target sequence (O15151 whole entry, looked up): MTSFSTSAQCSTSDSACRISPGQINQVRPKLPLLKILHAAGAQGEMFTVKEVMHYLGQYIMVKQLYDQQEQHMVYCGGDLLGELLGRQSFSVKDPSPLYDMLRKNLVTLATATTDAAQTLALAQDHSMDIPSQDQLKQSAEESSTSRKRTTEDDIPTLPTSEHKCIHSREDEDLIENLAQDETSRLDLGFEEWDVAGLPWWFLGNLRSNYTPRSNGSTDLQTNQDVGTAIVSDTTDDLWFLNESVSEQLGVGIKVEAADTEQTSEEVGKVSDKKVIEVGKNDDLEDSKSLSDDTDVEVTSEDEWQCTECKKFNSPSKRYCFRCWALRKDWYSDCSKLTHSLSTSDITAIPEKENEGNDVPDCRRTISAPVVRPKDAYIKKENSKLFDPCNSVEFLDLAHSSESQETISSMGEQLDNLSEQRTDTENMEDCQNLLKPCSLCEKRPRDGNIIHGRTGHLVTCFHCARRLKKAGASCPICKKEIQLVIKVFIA
# Target sequence (Q00987 whole entry, looked up): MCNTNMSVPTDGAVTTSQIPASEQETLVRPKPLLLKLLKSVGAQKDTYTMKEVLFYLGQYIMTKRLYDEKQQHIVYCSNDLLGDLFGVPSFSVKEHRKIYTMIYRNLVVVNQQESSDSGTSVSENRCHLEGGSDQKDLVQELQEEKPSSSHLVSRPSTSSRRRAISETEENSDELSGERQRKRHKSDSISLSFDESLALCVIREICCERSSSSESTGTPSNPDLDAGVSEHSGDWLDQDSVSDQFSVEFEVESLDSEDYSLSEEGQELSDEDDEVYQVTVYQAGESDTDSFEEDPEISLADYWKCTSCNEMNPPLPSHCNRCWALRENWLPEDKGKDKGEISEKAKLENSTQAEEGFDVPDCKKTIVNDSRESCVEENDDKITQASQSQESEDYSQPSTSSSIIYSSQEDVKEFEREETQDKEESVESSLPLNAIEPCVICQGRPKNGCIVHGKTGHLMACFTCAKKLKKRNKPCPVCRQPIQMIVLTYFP
# aSyn 5UTR inh: 5' untranslated region of α-synuclein, MLPCN primary screen; alpha-synuclein 5'UTR reporter, inhibitor activity; AID 1813; hit rate 0.82% among 300,000; inhibition, % (tested at 7.5 µM); in the data active = inhibition above about 60%; inconclusive = no clear call, values can overlap the other calls;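 note: H4 neuroglioblastoma cells stably carrying SNCA 5'UTR luciferase fusion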
# T cruzi repl: T. cruzi replication inhibition; T. cruzi beta-gal in NIH3T3, luminescence, 90 h; inhibition, % (test concentration not listed); hit rate 1.4% among 300,000;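 active = mean inhibition across valid replicates above about 55%, limit read from the data; inconclusive = mean below that limit but half or more replicates reach it; inactive = mean below it, under half of replicates reach it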;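 note: signal also drops with host cell toxicity which is not excluded here; higher percent means less beta-gal luminescence so fewer parasites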
#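 System: Mouse NIH/3T3 fibroblasts infected with β-gal-expressing T. cruzi Tulahuen C4 | Quantity: NIH/3T3 cells, 5,000 per well | Reagent: 5000 reporter trypomastigotes per well | Dosing: Compound pinned at 50 nL/well, DMSO | Schedule: 3 h host attachment, then at least 90 h co-culture | Detection: GalScreen luminescence, 60 min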
# CSC inhib: cancer stem cell inhibition. hit rate 1.1% among 300,000. cancer stem cell-like cells viability, luminescence. inhibition, % at 7.5 µM; in the data active = inhibition above about 75%; inconclusive = no clear call, values can overlap the other calls; tested in HMLE shEcad cells
# Numbers stand for hits; – = inactive; ? = inconclusive; · = no result given.
SMILES,SKKanGAS inh,Mdm2-MdmX inh,aSyn 5UTR inh,T cruzi repl,CSC inhib
CN(C)CCCNc1cc(O)c2ncccc2c1,·,–,·,·,·
Cc1ccc(NC(=O)COC(=O)CNC(=O)c2ccc3ccccc3c2)c([N+](=O)[O-])c1,–,–,–,–,–
Cc1n[nH]c(=O)c2c(NC(=O)CSc3nc4ccccc4c(=O)n3CCCO)oc(C)c12,–,–,–,–,–
COc1cc(/C=C(\C#N)C(=O)c2ccc(O)c(O)c2)cc(I)c1O,·,–,·,·,–
O=C(CN1CCCCCCC1)N/N=C/c1ccc([N+](=O)[O-])o1,–,–,–,58,–
CC(=O)N1CCN(C(=O)CCc2nc3ccccc3c(=O)[nH]2)CC1,–,–,–,–,–
COc1ccc(N2C3=C(CC4=C2CCCC4=O)C(=O)CCC3)cc1,–,–,–,–,·
Cc1cc(-c2nn3c(C)nnc3s2)ccc1NC(=O)C(C)(C)C,–,–,–,–,–
CC1=C(C(N)=O)C(c2cccs2)NC(=S)N1 (centres undefined),–,–,–,–,–
Clc1ccc(C2=NCCN2)cc1,–,–,–,62,–
COc1ccc(Oc2nc(-c3ccncc3)nc3ccccc23)cc1,–,–,–,–,–
CCOC(=O)N1CCN(C(=O)c2oc3ccc(S(=O)(=O)N4CCCCCC4)cc3c2C)CC1,–,–,–,65,–
NC(=S)N/N=C/c1ccc(-c2cc(Cl)cc(Cl)c2)o1,–,–,–,59,–
CC(=O)Nc1nnc(SCC(=O)Nc2ccc3c(c2)OCCO3)s1,–,–,–,–,–
CC1CC(=O)NN=C1c1ccc(NCCO)c([N+](=O)[O-])c1 (centres undefined),–,–,76,–,–
CCOCc1nnc(NC(=O)c2cc(OC)c(OC)cc2[N+](=O)[O-])s1,–,–,–,–,–
C[C@@H](CN1C2=NC[C@H](Cc3ccc(O)cc3)N2C[C@H]1Cc1ccc(O)cc1)NC(=O)CCC1CCCCC1,–,–,–,–,–
c1ccc(OCCn2c(-c3ccco3)nc3ccccc32)cc1,–,–,–,–,–
Nc1nc2ccccc2n1CCOc1ccc(Cl)cc1,–,–,–,–,–
CN(CCOc1ccccc1)CC(O)COCc1ccccc1F (centres undefined),–,–,–,54.6,–
COC(=O)Nc1nc(-c2cc(Cl)ccc2Cl)cs1,–,–,–,80,·
O=C(N/N=C/c1ccc(O)cc1)c1cc(C23CC4CC(CC(C4)C2)C3)[nH]n1,–,–,–,–,79.5
Cc1ccc(-c2ccc([C@H]3[C@@H]4C=CCC[C@@]4(C)C(=O)N3Cc3ccccc3)c(F)c2)cc1,–,–,–,–,96
CCCC[n+]1c2ccccc2cc2ccccc21,–,–,–,68.2,–
CCOC(=O)CNS(=O)(=O)c1ccc(C)cc1,–,–,–,–,–
SMILES,SKKanGAS inh,Mdm2-MdmX inh,aSyn 5UTR inh,T cruzi repl,CSC inhib
Cc1cc(C)cc(NC(=O)Nc2ccc(NC(=O)c3ccccc3O)cc2)c1,–,–,–,–,92
COc1c(Br)cc(Br)cc1/C=N/NC(=O)c1ccncc1,–,–,–,–,–
Cn1nc(-c2ccc(NCCO)c([N+](=O)[O-])c2)c2ccccc2c1=O,–,–,–,–,–
O=C(CSc1nc2ccccc2[nH]1)Nc1nc(-c2cccc(Br)c2)cs1,80,–,–,–,–
Cc1cc(=O)n(CCO)c(O)c1C#N,–,–,–,–,–
O=C(Nc1nc2n(n1)C(c1ccc(Cl)cc1)CC(c1ccc(Cl)cc1)N2)c1ccco1 (centres undefined),55,–,–,–,–
Cc1ccc(C)c(NC(=O)c2cccc(Oc3ccc([N+](=O)[O-])cc3Cl)c2)c1,–,–,–,55,–
Cc1ccc(C2CC(c3cccs3)=NN2C(=O)CSc2nc3ccccc3o2)cc1 (centres undefined),–,–,–,–,–
COc1ccc(-c2cc([C@H]3[C@@H]4C=CCC[C@@]4(C)C(=O)N3Cc3ccccc3)ccc2F)cc1,–,–,–,–,122
Cc1ccc(/C=C2/Sc3ccc(C(=O)N4CCN(C)CC4)cc3NC2=O)cc1,54,–,–,–,–
O=C(CSc1nc(-c2ccco2)cc(C(F)(F)F)n1)Nc1ccccc1C(F)(F)F,–,–,–,–,75.0
O=C(Nc1nnc(-c2ccccc2Cl)o1)c1nc2ccccc2s1,94.9,–,–,–,–
CCCCNC(=O)CC1NCCNC1=O (centres undefined),–,–,–,–,–
Cc1cc(C)nc(NC(=NCCc2c[nH]c3ccccc23)NC(=O)Nc2ccc(Cl)c(Cl)c2)n1,–,–,–,62,–
CCCCCCc1cc2cc(S(=O)(=O)c3ccc(C)cc3)c(=O)oc2cc1O,–,–,–,–,89
COC(=O)c1ccc(CSc2nnc(C)n2N)o1,–,–,–,–,–
O=C(CN1CCCCC1)Nc1cc(S(=O)(=O)N2CCOCC2)ccc1N1CCCC1,·,–,·,·,·
CNC(=O)c1c(C)nc(SCC(=O)NCc2ccc(OC)cc2)c(C#N)c1-c1ccco1,–,–,–,–,–
CCOc1ccc2nc(NC(=O)Nc3ccccc3)sc2c1,–,–,–,–,–
CC(C)C(NC(=O)/C=C/c1cccc([N+](=O)[O-])c1)C(C)C,–,–,–,–,–
CC(C)c1ccc(NC(=O)COC(=O)c2cc(=O)[nH]c3ccccc23)cc1,·,–,·,·,·
CCN1CCc2c(C#N)c(NCc3ccccc3)nc(N(CC)CC)c2C1,–,–,–,82,–
CCOC(=O)C1(CC2CCCCO2)CCN(S(=O)(=O)c2c(C)nn(C)c2C)CC1 (centres undefined),–,–,–,–,·
COc1cccc(/C=C/c2nc(C#N)c(NCC(C)C)o2)c1,–,–,–,–,128
COc1ccc(/C=C/C(=O)NC(=S)NNC(=O)c2cc(OC)c(OC)c(OC)c2)cc1OC,89,–,–,–,–
O=C(Cn1sc2ccccc2c1=O)NC12CC3CC(CC(C3)C1)C2,88.6,–,–,·,–
Cc1cc(C)cc(NC(=O)CCc2c(C)nn(-c3ccc(N4CCOCC4)nn3)c2C)c1,–,–,–,–,–
O=C1Nc2ccccc2S/C1=C/Nc1cccc(Cl)c1,75.7,–,–,–,–
CC(C)c1csc(CN2CCC(n3nccc3NC(=O)Cc3ccccc3)CC2)n1,–,–,–,–,–

# Source: PubChem BioAssay (several laboratories)
